Laboratory results: ChEMBL document CHEMBL1125346, “Guanidinophenyl-substituted enol lactones as selective, mechanism-based inhibitors of trypsin-like serine proteases” (J Med Chem, 1992)

What was measured:
[1] = target: T1, Neutrophil elastase (Homo sapiens) (UniProt P08246); experiment: Time for which maximum percent inhibition persists was determined against human neutrophil elastase HNE(66 nM); assay type: functional
T1 sequence (whole entry): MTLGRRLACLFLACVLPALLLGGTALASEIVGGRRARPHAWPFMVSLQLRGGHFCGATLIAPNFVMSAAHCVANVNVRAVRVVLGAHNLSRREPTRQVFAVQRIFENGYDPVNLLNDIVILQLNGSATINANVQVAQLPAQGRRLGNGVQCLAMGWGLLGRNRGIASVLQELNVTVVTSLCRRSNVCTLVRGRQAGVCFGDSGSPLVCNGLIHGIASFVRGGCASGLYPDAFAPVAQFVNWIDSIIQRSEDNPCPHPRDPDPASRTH
Method in brief: (§1)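 Enzyme incubated with excess lactone added from DMSO stock (final 10% DMSO); aliquots over 2 h diluted into substrate: chymotrypsin Suc-AAPF-pNA 315 µM, pH 7.2, 410 nm; t-PA Spectrozyme t-PA 0.2 mM, Tris-imidazole pH 8.4, 405 nm; HNE MeO-Suc-AAPV-pNA 150 µM, pH 7.4, 410 nm; plasmin Ts-GPK-pNA 157.4 µM, pH 7.8, 404 nm; thrombin Ts-GPR-pNA 75 µM, pH 8.0, 408 nm; trypsin Z-VGR-pNA 155 µM, pH 7.2, 404 nm. Activity given relative to a no-lactone control. Some runs used a 10-min substrate-free delay after dilution. ∞ means no recovery over 2 h.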

[2] = target: Plasminogen (Homo sapiens) (UniProt P00747); experiment: Second order rate constant against plasmin
Method in brief: (§2)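 Competitive substrate assay: lactone (DMSO, final 10% v/v) and chromogenic substrate combined in buffer, enzyme added, absorbance followed to steady state. Turnover-corrected semilog plot gives kobs; I0 vs I0/kobs replot (eq 6) with separately determined Km yields Ki and ka. Where no burst was seen, Ki was estimated from Km(app) replots using 15-s initial velocities. Buffers and substrates as in incubation assay.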

[3] = target: Chymotrypsinogen A (Bos taurus) (UniProt P00766); experiment: Acylation rate constant against Chymotrypsinogen; method in brief: as §2
[4] = target: T2, Urokinase-type plasminogen activator (Homo sapiens, UniProt P00749)
[5] = target: Plasminogen (Homo sapiens) (UniProt P00747); experiment: Time to reach maximum percent inhibition by the compound was determined against plasmin(625 nM); assay type: functional
Method in brief: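 Plasmin plus excess lactone (10% final DMSO) was sampled over 2 h into Ts-Gly-Pro-Lys-pNA (157.4 μM) in 0.05 M phosphate, pH 7.8. The slope at 404 nm, relative to an enzyme-only control, gave residual activity. Minutes needed to reach maximal inhibition were reported.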

[6] = target: T3, Serine protease 1 (Bos taurus) (UniProt P00760); experiment: Time to reach maximum percent inhibition by the compound was determined against trypsin (14.6 nM); assay type: functional
T3 sequence (whole entry): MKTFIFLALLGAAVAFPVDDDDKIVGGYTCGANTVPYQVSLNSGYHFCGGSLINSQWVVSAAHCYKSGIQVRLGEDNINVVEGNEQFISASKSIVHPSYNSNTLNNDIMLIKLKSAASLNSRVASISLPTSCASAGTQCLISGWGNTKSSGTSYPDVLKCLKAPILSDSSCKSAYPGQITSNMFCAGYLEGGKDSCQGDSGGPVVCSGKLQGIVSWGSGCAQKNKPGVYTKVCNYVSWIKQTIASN
Method in brief: (§3)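 Trypsin was incubated with excess lactone added from DMSO stock (10% final DMSO). Aliquots taken over 2 h were diluted into Z-Val-Gly-Arg-pNA (155 μM) in 0.2 M phosphate, pH 7.2, and read at 404 nm. Activity came from the absorbance slope versus a no-lactone control. Reported are minutes to maximal inhibition and minutes it persisted; ∞ means no recovery within 2 h.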

[7] = target: Prothrombin (Homo sapiens) (UniProt P00734); experiment: Percent activity regained after N2H4 treatment for thrombin (1.93 nM); assay type: functional
[8] = target: Chymotrypsinogen A (Bos taurus) (UniProt P00766); experiment: Substrate binding constant against Chymotrypsinogen; method in brief: as §2
[9] = target: Prothrombin (Homo sapiens) (UniProt P00734); experiment: Acylation rate constant against thrombin; method in brief: as §2
[10] = target: T3, Serine protease 1 (Bos taurus); experiment: Maximum percent inhibition by the compound was determined against trypsin (14.6 nM); method in brief: as §1
[11] = target: Plasminogen (Homo sapiens) (UniProt P00747); experiment: Maximum percent inhibition by the compound was determined against plasmin(625 nM); method in brief: as §1
[12] = target: Chymotrypsinogen A (Bos taurus) (UniProt P00766); experiment: Second order rate constant against Chymotrypsinogen; method in brief: as §2
[13] = Ratio of initial inhibitor concentration to initial trypsin concentration
Method in brief: (§4)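 Ratio I0/E0 of lactone to enzyme in the 2-h incubation assay; lactone added from DMSO stock to buffered enzyme (final 10% DMSO).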

[14] = target: T3, Serine protease 1 (Bos taurus); experiment: Time for which maximum percent inhibition persists was determined against trypsin (14.6 nM); assay type: functional; method in brief: as §3
[15] = target: Chymotrypsinogen A (Bos taurus) (UniProt P00766); experiment: Time for which maximum percent inhibition by the compound was determined against alpha-chymotrypsin (17 nM); assay type: functional; method in brief: as §1
[16] = Ratio of initial inhibitor concentration to initial Plasmin concentration; method in brief: as §4
[17] = target: T2, Urokinase-type plasminogen activator; experiment: Percent activity regained after N2H4 treatment for Urokinase-type plasminogen activator (300 nM); assay type: functional
[18] = target: Prothrombin (Homo sapiens) (UniProt P00734); experiment: Maximum percent inhibition by the compound was determined against thrombin (1.93 nM); method in brief: as §1
[19] = target: Plasminogen (Homo sapiens) (UniProt P00747); experiment: Acylation rate constant against plasmin; method in brief: as §2
[20] = Ratio of initial inhibitor concentration to initial Chymotrypsinogen concentration; method in brief: as §4
[21] = target: Tissue-type plasminogen activator (Homo sapiens) (UniProt P00750); experiment: Time to reach maximum percent inhibition by the compound was determined against Tissue plasminogen activator (19.4 nM); assay type: functional
Method in brief: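 Tissue plasminogen activator was exposed to excess lactone (10% final DMSO). Over 2 h, aliquots were diluted into Spectrozyme t-PA (0.2 mM) in Tris-imidazole, I 0.3, pH 8.4. Hydrolysis at 405 nm gave residual activity relative to an enzyme-only control. The time (min) to reach maximal percent inhibition was recorded.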

[22] = target: Prothrombin (Homo sapiens) (UniProt P00734); experiment: Time to reach maximum percent inhibition by the compound was determined against thrombin (1.93 nM); assay type: functional
Method in brief: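 Thrombin was incubated with excess lactone (DMSO, 10% final). Aliquots over 2 h were diluted into Ts-Gly-Pro-Arg-pNA (75 μM) in 0.05 M phosphate, 0.01 M EDTA, 10 g/L PEG 8000, 10 mg/L aprotinin, pH 8.0, and read at 408 nm against a no-lactone control. Time to maximal inhibition was recorded.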

[23] = target: Plasminogen (Homo sapiens) (UniProt P00747); experiment: Time for which maximum percent inhibition persists was determined against plasmin(625 nM); * =no enzyme activity was recovered over 2 h; assay type: functional; method in brief: as §1
[24] = target: Tissue-type plasminogen activator (Homo sapiens) (UniProt P00750); experiment: Maximum percent inhibition by the compound was determined against Tissue plasminogen activator (19.4 nM); method in brief: as §1
[25] = target: Plasminogen (Homo sapiens) (UniProt P00747); experiment: Substrate binding constant against plasmin; method in brief: as §2
[26] = target: Prothrombin (Homo sapiens) (UniProt P00734); experiment: Substrate binding constant against thrombin; method in brief: as §2
[27] = Ratio of initial inhibitor concentration to initial urokinase concentration; method in brief: as §4
[28] = target: T2, Urokinase-type plasminogen activator; experiment: Acylation rate constant against urokinase
[29] = target: Chymotrypsinogen A (Bos taurus) (UniProt P00766); experiment: Percent activity regained after N2H4 treatment for alpha-chymotrypsin (17 nM); assay type: functional
[30] = target: T1, Neutrophil elastase (Homo sapiens); experiment: Maximum percent inhibition persists was determined against human neutrophil elastase HNE 66 nM; method in brief: as §1
[31] = Ratio of initial inhibitor concentration to initial t-PA concentration; method in brief: as §4
[32] = target: Chymotrypsinogen A (Bos taurus) (UniProt P00766); experiment: Maximum percent inhibition persists was determined against Chymotrypsinogen (17 nM); method in brief: as §1
[33] = target: Prothrombin (Homo sapiens) (UniProt P00734); experiment: Time for which maximum percent inhibition persists was determined against thrombin (1.93 nM); * =no enzyme activity was recovered over 2 h; assay type: functional; method in brief: as §1
[34] = target: Prothrombin (Homo sapiens) (UniProt P00734); experiment: Second order rate constant against thrombin; method in brief: as §2
[35] = target: Chymotrypsinogen A (Bos taurus) (UniProt P00766); experiment: Time for which maximum percent inhibition persists was determined against alpha-chymotrypsin (17 nM); * =no enzyme activity was recovered over 2 h; assay type: functional; method in brief: as §1
[36] = Ratio of initial inhibitor concentration to initial HNE concentration; method in brief: as §4
[37] = target: T2, Urokinase-type plasminogen activator; remark: listed apart in the source
[38] = Ratio of initial inhibitor concentration to initial thrombin concentration; method in brief: as §4
[39] = target: T1, Neutrophil elastase (Homo sapiens); experiment: Time for which maximum percent inhibition by the compound was determined against human neutrophil elastase HNE(66 nM); assay type: functional; method in brief: as §1
[40] = target: Tissue-type plasminogen activator (Homo sapiens) (UniProt P00750); experiment: Percent activity regained after N2H4 treatment for Tissue plasminogen activator 19.4 nM); assay type: functional
[41] = target: Tissue-type plasminogen activator (Homo sapiens) (UniProt P00750); experiment: Time for which maximum percent inhibition persists was determined against Tissue plasminogen activator (19.4 nM); * =no enzyme activity was recovered over 2 h; assay type: functional; method in brief: as §1
[42] = target: Tissue-type plasminogen activator (Homo sapiens) (UniProt P00750); experiment: Substrate binding constant against Tissue plasminogen activator; method in brief: as §2
[43] = target: Plasminogen (Homo sapiens) (UniProt P00747); experiment: Percent activity regained after N2H4 treatment for plasmin(625 nM); assay type: functional

Chain of Tissue-type plasminogen activator (Homo sapiens) (P00750 36-562 limits assumed): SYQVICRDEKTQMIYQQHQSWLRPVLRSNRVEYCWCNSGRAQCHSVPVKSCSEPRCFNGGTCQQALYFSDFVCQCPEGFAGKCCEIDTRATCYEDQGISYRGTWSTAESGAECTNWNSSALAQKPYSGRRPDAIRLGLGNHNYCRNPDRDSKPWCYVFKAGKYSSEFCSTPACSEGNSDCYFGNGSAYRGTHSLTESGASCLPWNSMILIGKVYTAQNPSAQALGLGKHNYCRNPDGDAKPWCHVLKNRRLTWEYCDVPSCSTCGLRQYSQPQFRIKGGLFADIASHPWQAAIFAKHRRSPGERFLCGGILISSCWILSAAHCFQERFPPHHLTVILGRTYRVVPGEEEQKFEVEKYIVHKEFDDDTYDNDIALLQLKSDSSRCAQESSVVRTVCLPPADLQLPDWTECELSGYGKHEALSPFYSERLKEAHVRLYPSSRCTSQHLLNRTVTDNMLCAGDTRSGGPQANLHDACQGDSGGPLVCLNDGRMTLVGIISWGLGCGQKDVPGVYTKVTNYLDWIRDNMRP
Chain of Plasminogen (Homo sapiens) (P00747 97-580 limits assumed): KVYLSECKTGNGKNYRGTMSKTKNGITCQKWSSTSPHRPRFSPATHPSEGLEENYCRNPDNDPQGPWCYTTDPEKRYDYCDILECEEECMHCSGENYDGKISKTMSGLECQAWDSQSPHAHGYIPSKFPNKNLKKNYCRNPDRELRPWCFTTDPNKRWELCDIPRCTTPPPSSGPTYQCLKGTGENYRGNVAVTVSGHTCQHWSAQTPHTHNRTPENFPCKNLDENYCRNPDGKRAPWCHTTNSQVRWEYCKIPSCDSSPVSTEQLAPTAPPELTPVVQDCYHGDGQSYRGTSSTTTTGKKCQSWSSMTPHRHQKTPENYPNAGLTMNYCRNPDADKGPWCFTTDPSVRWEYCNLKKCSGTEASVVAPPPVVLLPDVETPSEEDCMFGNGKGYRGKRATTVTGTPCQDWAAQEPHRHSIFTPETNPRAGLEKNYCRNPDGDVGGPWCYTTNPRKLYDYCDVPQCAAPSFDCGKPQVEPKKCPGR
Chain of Plasminogen (Homo sapiens) (P00747 581-810 limits assumed): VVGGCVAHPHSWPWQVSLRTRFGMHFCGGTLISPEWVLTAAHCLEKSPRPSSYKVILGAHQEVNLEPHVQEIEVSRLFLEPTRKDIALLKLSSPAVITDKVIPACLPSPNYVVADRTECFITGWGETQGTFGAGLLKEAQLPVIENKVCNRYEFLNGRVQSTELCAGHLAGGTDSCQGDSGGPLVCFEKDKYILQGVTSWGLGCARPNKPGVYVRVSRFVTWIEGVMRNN

## N=C(N)Nc1ccc(C2CC/C(=C\I)OC2=O)cc1 (stereo not drawn)
[1]
  TIME: 1.5 h
[2]
  Rate: 453 ka/Ks
[3]
  Ka: 7.22 min⁻¹
[4]
  Rate: 117 ka/Ks
[5]
  TIME: 0 h
[6]
  TIME: 0 h
[7]
  Activity: 85%
[8]
  Ks: 2.4 µM
[9]
  Ka: 12.9 min⁻¹
[10]
  inhibition: 80%
[11]
  inhibition: 95%
[12]
  Rate: 3 ka/Ks
[13]
  Ratio: 86 Io/Eo
[14]
  TIME: 0 h
[15]
  TIME: 0.25 h
[16]
  Ratio: 16 Io/Eo
[17]
  Activity: 0%
[18]
  inhibition: 93%
[19]
  Ka: 13.6 min⁻¹
[20]
  Ratio: 118 Io/Eo
[21]
  TIME: 0.25 h
[22]
  TIME: 0 h
[23]
  TIME: No enzyme activity
[24]
  inhibition: 48%
[25]
  Ks: 0.03 µM
[26]
  Ks: 0.93 µM
[27]
  Ratio: 50 Io/Eo
[28]
  Ka: 18.6 min⁻¹
[29]
  Activity: 32%
[30]
  inhibition: 38%
[31]
  Ratio: 100 Io/Eo
[32]
  inhibition: 78%
[33]
  TIME: No enzyme activity
[34]
  Rate: 14 ka/Ks
[35]
  TIME: No enzyme activity
[36]
  Ratio: 36 Io/Eo
[37]
  Ks: 0.16 µM
[38]
  Ratio: 518 Io/Eo
[39]
  TIME: 0.5 h
[40]
  Activity: 0%
[41]
  TIME: No enzyme activity
[42]
  Ks: 0.67 µM
[43]
  Activity: 14%
